Results collected from several papers.
Lines come from different studies, so protocols differ.

CN(C)c1ccc(-c2c(C(N)=S)c(N)n(N)c(=O)c2C#N)cc1
inhibition zone (Saccharomyces cerevisiae; microbial growth, well diffusion; ATCC9763; 500 µg/mL): 14 mm

O=C(NC(=S)Nc1nccs1)c1ccco1
IC50 (Leishmania tropica; parasite growth, resazurin; promastigote): 12.4 µM

Cc1c(C(=O)O)ccc2c3n(nc12)[C@@H]1[C@H](C3)N(CC2CC2)[C@@]2(C(=O)Nc3cc(Cl)ccc32)[C@H]1c1cccc(Cl)c1F
IC50 (NUGC-4; cell growth or viability, resazurin): 0.012 µM

N#Cc1c(-c2ccc(Cl)cc2Cl)c(C(N)=S)c(N)n(N)c1=O
inhibition zone (Saccharomyces cerevisiae; microbial growth, well diffusion; ATCC9763; 500 µg/mL): 11 mm

C=CC(=O)NC1CCN(c2ncc3ncnc(Nc4ccc(Oc5ccc6c(c5)ncn6C)c(C)c4)c3n2)CC1
EC50 (PANC-1; cell growth or viability): 1.8 µM

O=C(NC(=S)Nc1ccccc1O)c1ccco1
IC50 (Leishmania tropica; parasite growth, resazurin; promastigote): 4.19 µM

C=CC(=O)Nc1cc(Nc2nccc(-c3cn(C)c4ccccc34)n2)c(OC)cc1N(C)CCN(C)C
IC50 (PANC-1; cell growth or viability, MTS; 72 h): 7.14 µM

CCCCCCCCCCCCCCCCOP(=O)([O-])OCC[N+](C)(C)C
IC50 (Leishmania tropica; parasite growth, resazurin; promastigote): 2.12 µM

Nc1ccc(/C=C/C(=O)NCc2cc3cc(-c4ccc(C(=O)N5CCC(F)(F)CC5)cc4)cc(-c4ccc(F)cc4)c3o2)cn1
IC50 (PANC-1; cell growth or viability, CCK-8; 72 h): > 20 µM

COc1ccc(Cc2[nH]/c(=N/C(=O)C34CC5CC(CC(C5)C3)C4)n(C)c2-c2ccc(OC(=O)c3ccccc3)c(OC)c2)cc1
IC50 (Hepatitis B virus; viral replication, inhibitor; HePAD38): 9.82 µM

N#Cc1c(-c2ccc(OCc3ccccc3)cc2)c(C(N)=S)c(N)n(N)c1=O
inhibition zone (Saccharomyces cerevisiae; microbial growth, well diffusion; ATCC9763; 500 µg/mL): 17 mm

Nc1ccc(/C=C/C(=O)N2CCc3c(oc4c(-c5ccc(F)cc5)cc(-c5ccc(C(=O)N6CCOCC6)nn5)cc34)C2)cn1
IC50 (PANC-1; cell growth or viability, CCK-8; 72 h): > 20 µM
